Experiments:
[1] = molecular target: T1, Ectonucleoside triphosphate diphosphohydrolase 1 (Homo sapiens) (UniProt P49961); test: Inhibition of human NTPDase1 assessed as amount of inorganic phosphate released using ATP as the substrate preincubated at 100 uM for 3 mins before substrate addition after 15 mins by malachite green reagent method
T1 sequence (whole entry): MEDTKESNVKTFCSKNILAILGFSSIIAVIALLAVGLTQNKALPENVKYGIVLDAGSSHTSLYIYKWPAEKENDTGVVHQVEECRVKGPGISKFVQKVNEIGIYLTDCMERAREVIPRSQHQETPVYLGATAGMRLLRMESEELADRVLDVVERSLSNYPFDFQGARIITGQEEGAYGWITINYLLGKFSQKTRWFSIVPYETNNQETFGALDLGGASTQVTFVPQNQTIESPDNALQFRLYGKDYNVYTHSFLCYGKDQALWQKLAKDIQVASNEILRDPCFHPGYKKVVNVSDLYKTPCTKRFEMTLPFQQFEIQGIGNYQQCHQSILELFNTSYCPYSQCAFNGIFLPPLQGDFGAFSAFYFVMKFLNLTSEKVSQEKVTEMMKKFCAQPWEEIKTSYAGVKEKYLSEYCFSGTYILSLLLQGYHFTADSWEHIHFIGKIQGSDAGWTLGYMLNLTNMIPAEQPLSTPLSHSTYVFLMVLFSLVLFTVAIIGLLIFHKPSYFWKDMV
Outline: (§1)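 Crude extracts of COS-7 cells transiently transfected with human NTPDase1, -2, -3 or -8, preincubated 3 min at 37 °C in Tris-Ringer medium pH 7.4 with analogue (final 100 μM). Started with 100 μM ATP, stopped after 15 min with malachite green; released Pi read at 630 nm. ATP alone set as 100%. Mean ± SD of 3−6 experiments in triplicate.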

[2] = molecular target: T2, Ectonucleotide pyrophosphatase/phosphodiesterase family member 3 (Homo sapiens) (UniProt O14638); test: Inhibition of NPP3 in human HTB-85 cells assessed as production of p-nitrophenol using pnp-TMP at 100 uM measured after 20 mins by spectrophotometry; type: cell-based
T2 sequence (whole entry): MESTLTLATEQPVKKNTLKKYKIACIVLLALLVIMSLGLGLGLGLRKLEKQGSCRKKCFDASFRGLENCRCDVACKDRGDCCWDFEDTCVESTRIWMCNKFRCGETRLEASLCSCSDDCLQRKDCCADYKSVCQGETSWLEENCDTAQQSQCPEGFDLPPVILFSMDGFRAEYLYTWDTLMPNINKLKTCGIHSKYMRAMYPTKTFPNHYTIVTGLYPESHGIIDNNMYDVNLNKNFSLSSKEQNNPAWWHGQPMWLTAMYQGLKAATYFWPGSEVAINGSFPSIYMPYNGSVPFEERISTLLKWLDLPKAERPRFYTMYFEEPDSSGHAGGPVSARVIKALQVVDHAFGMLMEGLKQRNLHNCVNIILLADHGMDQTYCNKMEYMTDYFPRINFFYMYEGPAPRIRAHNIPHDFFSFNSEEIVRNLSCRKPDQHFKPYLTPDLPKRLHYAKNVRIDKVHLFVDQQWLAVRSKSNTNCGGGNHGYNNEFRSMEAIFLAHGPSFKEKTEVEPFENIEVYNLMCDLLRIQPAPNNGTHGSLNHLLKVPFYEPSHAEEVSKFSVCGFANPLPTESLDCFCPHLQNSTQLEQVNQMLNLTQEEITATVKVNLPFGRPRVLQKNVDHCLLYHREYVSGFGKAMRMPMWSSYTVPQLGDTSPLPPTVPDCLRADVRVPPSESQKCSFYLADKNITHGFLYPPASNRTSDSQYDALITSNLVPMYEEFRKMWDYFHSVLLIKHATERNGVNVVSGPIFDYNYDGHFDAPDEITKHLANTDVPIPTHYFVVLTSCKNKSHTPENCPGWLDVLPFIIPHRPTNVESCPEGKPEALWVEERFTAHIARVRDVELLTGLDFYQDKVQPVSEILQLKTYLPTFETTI
Outline: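 Intact osteocarcinoma HTB85 (SaOS-2) cells in 24-well plates, 0.5 mL incubation mixture, analogue and pnp-TMP each at 100 μM. After 20 min an aliquot was read for p-nitrophenol at 410 nm. Substrate alone set as 100%. Mean ± SD of three experiments in triplicate.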

[3] = molecular target: T3, Ectonucleoside triphosphate diphosphohydrolase 3 (Homo sapiens) (UniProt O75355); test: Inhibition of human NTPDase3 assessed as amount of inorganic phosphate released using ATP as the substrate preincubated at 100 uM for 3 mins before substrate addition after 15 mins by malachite green reagent method; outline: as §1
T3 sequence (whole entry): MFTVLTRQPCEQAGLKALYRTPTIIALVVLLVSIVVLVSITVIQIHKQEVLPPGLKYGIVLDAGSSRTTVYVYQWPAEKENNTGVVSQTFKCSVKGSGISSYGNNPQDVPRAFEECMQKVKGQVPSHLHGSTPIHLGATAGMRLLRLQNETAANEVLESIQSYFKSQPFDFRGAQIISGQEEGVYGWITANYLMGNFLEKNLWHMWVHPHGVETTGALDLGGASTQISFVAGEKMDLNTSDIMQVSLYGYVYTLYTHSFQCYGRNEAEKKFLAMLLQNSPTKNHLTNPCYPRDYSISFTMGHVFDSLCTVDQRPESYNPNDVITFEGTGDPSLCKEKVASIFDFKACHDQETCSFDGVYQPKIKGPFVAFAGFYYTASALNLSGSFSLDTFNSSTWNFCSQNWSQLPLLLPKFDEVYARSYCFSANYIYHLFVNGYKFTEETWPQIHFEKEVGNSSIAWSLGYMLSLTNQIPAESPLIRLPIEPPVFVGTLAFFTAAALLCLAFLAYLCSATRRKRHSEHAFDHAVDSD

Row | inhibition [1] [%] | inhibition [2] [%] | inhibition [3] [%] | SMILES
1 | 50 |  |  | B[P@@](=O)(OC[C@H]1O[C@@H](n2cnc3c(N)nc(SC)nc32)[C@H](O)[C@@H]1O)OP(=O)(O)C(F)(F)P(=O)(O)O
2 | < 18 | 41 | < 18 | CSc1nc(N)c2ncn([C@@H]3O[C@H](COP(=O)(O)C(F)(F)P(=O)(O)O)[C@@H](O)[C@H]3O)c2n1
3 | < 18 | 90 | < 18 | B[P@@](=O)(OC[C@H]1O[C@@H](n2cnc3c(N)ncnc32)[C@H](O)[C@@H]1O)OP(=O)(O)CP(=O)(O)O
4 | < 18 | 41 | < 18 | B[P@](=O)(OC[C@H]1O[C@@H](n2cnc3c(N)ncnc32)[C@H](O)[C@@H]1O)OP(=O)(O)CP(=O)(O)O
5 | < 18 | 90 | < 18 | B[P@](=O)(OC[C@H]1O[C@@H](n2cnc3c(N)nc(SC)nc32)[C@H](O)[C@@H]1O)OP(=O)(O)CP(=O)(O)O

— ChEMBL document CHEMBL3085721, “Nonhydrolyzable ATP analogues as selective inhibitors of human NPP1: a combined computational/experimental study” (J Med Chem, 2013)
